Data reported in ChEMBL document CHEMBL4229333, “Effects of rigidity on the selectivity of protein kinase inhibitors” (Eur J Med Chem, 2018).

Columns and labels:
[1] = target: Death-associated protein kinase 3 (Homo sapiens) (UniProt O43293); assay: Inhibition of DAPK3 (unknown origin) at 1 uM by mobility shift microfluidics platform based assay relative to control
[2] = target: Muscle, skeletal receptor tyrosine-protein kinase (Homo sapiens) (UniProt O15146); assay: Inhibition of MUSK (unknown origin) at 1 uM by mobility shift microfluidics platform based assay relative to control
[3] = target: Inhibitor of nuclear factor kappa-B kinase subunit epsilon (Homo sapiens) (UniProt Q14164); assay: Inhibition of IKK-epsilon (unknown origin) at 1 uM by mobility shift microfluidics platform based assay relative to control
[4] = target: Tyrosine-protein kinase Blk (Homo sapiens) (UniProt P51451); assay: Inhibition of BLK (unknown origin) at 1 uM by mobility shift microfluidics platform based assay relative to control
[5] = target: Serine/threonine-protein kinase MARK1 (Homo sapiens) (UniProt Q9P0L2); assay: Inhibition of MARK1 (unknown origin) at 1 uM by mobility shift microfluidics platform based assay relative to control
[6] = target: cAMP-dependent protein kinase catalytic subunit beta (Homo sapiens) (UniProt P22694); assay: Inhibition of PKACB (unknown origin) at 1 uM by mobility shift microfluidics platform based assay relative to control
[7] = target: Platelet-derived growth factor receptor beta (Homo sapiens) (UniProt P09619); assay: Inhibition of PDGFR-beta (unknown origin) at 1 uM by mobility shift microfluidics platform based assay relative to control
[8] = target: Tyrosine-protein kinase ZAP-70 (Homo sapiens) (UniProt P43403); assay: Inhibition of ZAP70 (unknown origin) at 1 uM by mobility shift microfluidics platform based assay relative to control
[9] = target: Serine/threonine-protein kinase N2 (Homo sapiens) (UniProt Q16513); assay: Inhibition of PKN2 (unknown origin) at 1 uM by mobility shift microfluidics platform based assay relative to control
[10] = target: Serine/threonine-protein kinase pim-3 (Homo sapiens) (UniProt Q86V86); assay: Inhibition of PIM3 (unknown origin) at 1 uM by mobility shift microfluidics platform based assay relative to control
[11] = target: Protein kinase C iota type (Homo sapiens) (UniProt P41743); assay: Inhibition of PKC-iota (unknown origin) at 1 uM by mobility shift microfluidics platform based assay relative to control
[12] = target: Aurora kinase C (Homo sapiens) (UniProt Q9UQB9); assay: Inhibition of AURORA-C (unknown origin) at 1 uM by mobility shift microfluidics platform based assay relative to control
[13] = target: Serine/threonine-protein kinase PAK 2 (Homo sapiens) (UniProt Q13177); assay: Inhibition of PAK2 (unknown origin) at 1 uM by mobility shift microfluidics platform based assay relative to control
[14] = target: Homeodomain-interacting protein kinase 3 (Homo sapiens) (UniProt Q9H422); assay: Inhibition of HIPK3 (unknown origin) at 1 uM by mobility shift microfluidics platform based assay relative to control
[15] = target: Phosphatidylinositol 4,5-bisphosphate 3-kinase catalytic subunit beta isoform (Homo sapiens) (UniProt P42338); assay: Inhibition of PI3K-beta (unknown origin) at 1 uM by mobility shift microfluidics platform based assay relative to control
[16] = target: Discoidin domain-containing receptor 2 (Homo sapiens) (UniProt Q16832); assay: Inhibition of DDR2 (unknown origin) at 1 uM by mobility shift microfluidics platform based assay relative to control
[17] = target: Mitogen-activated protein kinase kinase kinase kinase 5 (Homo sapiens) (UniProt Q9Y4K4); assay: Inhibition of MAP4K5 (unknown origin) at 1 uM by mobility shift microfluidics platform based assay relative to control
[18] = target: Dual specificity tyrosine-phosphorylation-regulated kinase 1B (Homo sapiens) (UniProt Q9Y463); assay: Inhibition of DYRK1B (unknown origin) at 1 uM by mobility shift microfluidics platform based assay relative to control
[19] = target: Cyclin-dependent kinase 5/CDK5 activator 1 (Homo sapiens) (UniProt Q00535+Q15078); assay: Inhibition of CDK5-p25 (unknown origin) at 1 uM by mobility shift microfluidics platform based assay relative to control; type: protein-complex assay
[20] = target: MAP kinase-interacting serine/threonine-protein kinase 1 (Homo sapiens) (UniProt Q9BUB5); assay: Inhibition of MKNK1 (unknown origin) at 1 uM by mobility shift microfluidics platform based assay relative to control
[21] = target: BDNF/NT-3 growth factors receptor (Homo sapiens) (UniProt Q16620); assay: Inhibition of TRKB (unknown origin) at 1 uM by mobility shift microfluidics platform based assay relative to control
[22] = target: Fibroblast growth factor receptor 3 (Homo sapiens) (UniProt P22607); assay: Inhibition of FGFR3 (unknown origin) at 1 uM by mobility shift microfluidics platform based assay relative to control
[23] = target: Glycogen synthase kinase-3 alpha (Homo sapiens) (UniProt P49840); assay: Inhibition of GSK-3-alpha (unknown origin) at 1 uM by mobility shift microfluidics platform based assay relative to control
[24] = target: Cyclin-dependent kinase 5 (Homo sapiens) (UniProt Q00535); assay: Inhibition of CDK5 (unknown origin) at 1 uM by mobility shift microfluidics platform based assay relative to control
[25] = target: Ribosomal protein S6 kinase beta-2 (Homo sapiens) (UniProt Q9UBS0); assay: Inhibition of P70S6K2 (unknown origin) at 1 uM by mobility shift microfluidics platform based assay relative to control
[26] = target: Serine/threonine-protein kinase 10 (Homo sapiens) (UniProt O94804); assay: Inhibition of LOK (unknown origin) at 1 uM by mobility shift microfluidics platform based assay relative to control
[27] = target: Serine/threonine-protein kinase D3 (Homo sapiens) (UniProt O94806); assay: Inhibition of PRKD3 (unknown origin) at 1 uM by mobility shift microfluidics platform based assay relative to control
[28] = target: Tyrosine-protein kinase Fgr (Homo sapiens) (UniProt P09769); assay: Inhibition of FGR (unknown origin) at 1 uM by mobility shift microfluidics platform based assay relative to control
[29] = target: Homeodomain-interacting protein kinase 4 (Homo sapiens) (UniProt Q8NE63); assay: Inhibition of HIPK4 (unknown origin) at 1 uM by mobility shift microfluidics platform based assay relative to control
[30] = target: Serine/threonine-protein kinase TAO2 (Homo sapiens) (UniProt Q9UL54); assay: Inhibition of TAOK2 (unknown origin) at 1 uM by mobility shift microfluidics platform based assay relative to control
[31] = target: Phosphorylase b kinase gamma catalytic chain, skeletal muscle/heart isoform (Homo sapiens) (UniProt Q16816); assay: Inhibition of PHK-gamma1 (unknown origin) at 1 uM by mobility shift microfluidics platform based assay relative to control
[32] = target: Mitogen-activated protein kinase 14 (Homo sapiens) (UniProt Q16539); assay: Inhibition of P38-alpha (unknown origin) at 1 uM by mobility shift microfluidics platform based assay relative to control
Caco-2 = assay: Efflux ratio in human Caco2 cells in absence of P-gp inhibitor by LC-MS/MS analysis; type: ADME, cell-based
Procedure, shortened: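 Caco-2 bidirectional transport, with compound concentrations measured by LC-MS/MS. Efflux ratio was calculated as Papp(B−A)/Papp(A−B).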

Sequence of Mitogen-activated protein kinase kinase kinase kinase 5 (Homo sapiens) (Q9Y4K4 whole entry, looked up): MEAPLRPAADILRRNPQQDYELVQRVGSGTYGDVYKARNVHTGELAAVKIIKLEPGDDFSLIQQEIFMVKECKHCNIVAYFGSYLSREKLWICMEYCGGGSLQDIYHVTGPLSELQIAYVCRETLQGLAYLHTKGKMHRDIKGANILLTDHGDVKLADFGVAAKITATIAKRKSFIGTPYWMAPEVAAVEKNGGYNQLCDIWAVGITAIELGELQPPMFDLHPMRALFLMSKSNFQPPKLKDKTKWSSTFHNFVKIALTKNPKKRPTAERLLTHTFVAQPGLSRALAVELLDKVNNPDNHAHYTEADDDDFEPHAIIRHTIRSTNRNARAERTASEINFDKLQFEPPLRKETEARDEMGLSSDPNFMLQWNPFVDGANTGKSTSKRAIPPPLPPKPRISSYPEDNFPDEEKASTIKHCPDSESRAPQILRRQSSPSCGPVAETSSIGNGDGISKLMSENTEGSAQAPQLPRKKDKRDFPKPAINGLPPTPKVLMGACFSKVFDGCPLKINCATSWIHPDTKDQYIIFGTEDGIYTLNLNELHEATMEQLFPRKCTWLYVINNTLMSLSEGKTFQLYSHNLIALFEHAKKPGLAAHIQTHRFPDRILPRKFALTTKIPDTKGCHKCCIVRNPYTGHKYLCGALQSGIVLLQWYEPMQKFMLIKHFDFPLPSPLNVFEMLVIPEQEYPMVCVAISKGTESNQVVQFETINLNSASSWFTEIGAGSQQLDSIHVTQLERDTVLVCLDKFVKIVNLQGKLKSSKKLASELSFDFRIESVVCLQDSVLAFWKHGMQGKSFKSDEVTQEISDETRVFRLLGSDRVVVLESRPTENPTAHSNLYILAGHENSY
Sequence of Serine/threonine-protein kinase D3 (Homo sapiens) (O94806 whole entry): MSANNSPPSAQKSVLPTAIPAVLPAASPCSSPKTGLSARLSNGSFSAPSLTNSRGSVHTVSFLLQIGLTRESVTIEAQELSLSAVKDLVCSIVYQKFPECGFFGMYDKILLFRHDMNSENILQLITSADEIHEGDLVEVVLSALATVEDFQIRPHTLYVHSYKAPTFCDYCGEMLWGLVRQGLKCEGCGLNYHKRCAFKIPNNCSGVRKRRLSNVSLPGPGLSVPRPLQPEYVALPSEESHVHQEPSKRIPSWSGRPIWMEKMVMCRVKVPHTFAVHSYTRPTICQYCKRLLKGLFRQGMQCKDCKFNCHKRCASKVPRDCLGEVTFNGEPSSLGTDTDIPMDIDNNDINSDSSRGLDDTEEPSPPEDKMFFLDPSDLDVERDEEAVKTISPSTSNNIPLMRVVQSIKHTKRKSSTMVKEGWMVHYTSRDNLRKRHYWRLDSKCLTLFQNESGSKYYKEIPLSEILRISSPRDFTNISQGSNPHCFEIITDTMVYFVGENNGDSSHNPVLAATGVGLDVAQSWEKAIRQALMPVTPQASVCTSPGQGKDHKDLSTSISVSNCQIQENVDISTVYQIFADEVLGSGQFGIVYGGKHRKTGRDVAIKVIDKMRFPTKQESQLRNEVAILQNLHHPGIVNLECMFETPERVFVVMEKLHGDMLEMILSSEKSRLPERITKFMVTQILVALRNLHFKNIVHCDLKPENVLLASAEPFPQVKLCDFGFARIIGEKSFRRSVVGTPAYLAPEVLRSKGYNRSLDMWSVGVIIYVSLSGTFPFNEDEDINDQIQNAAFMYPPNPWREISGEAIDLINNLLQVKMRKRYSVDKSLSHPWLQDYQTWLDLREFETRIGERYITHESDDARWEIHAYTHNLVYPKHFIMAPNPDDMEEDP
Sequence of Protein kinase C iota type (Homo sapiens) (P41743 whole entry): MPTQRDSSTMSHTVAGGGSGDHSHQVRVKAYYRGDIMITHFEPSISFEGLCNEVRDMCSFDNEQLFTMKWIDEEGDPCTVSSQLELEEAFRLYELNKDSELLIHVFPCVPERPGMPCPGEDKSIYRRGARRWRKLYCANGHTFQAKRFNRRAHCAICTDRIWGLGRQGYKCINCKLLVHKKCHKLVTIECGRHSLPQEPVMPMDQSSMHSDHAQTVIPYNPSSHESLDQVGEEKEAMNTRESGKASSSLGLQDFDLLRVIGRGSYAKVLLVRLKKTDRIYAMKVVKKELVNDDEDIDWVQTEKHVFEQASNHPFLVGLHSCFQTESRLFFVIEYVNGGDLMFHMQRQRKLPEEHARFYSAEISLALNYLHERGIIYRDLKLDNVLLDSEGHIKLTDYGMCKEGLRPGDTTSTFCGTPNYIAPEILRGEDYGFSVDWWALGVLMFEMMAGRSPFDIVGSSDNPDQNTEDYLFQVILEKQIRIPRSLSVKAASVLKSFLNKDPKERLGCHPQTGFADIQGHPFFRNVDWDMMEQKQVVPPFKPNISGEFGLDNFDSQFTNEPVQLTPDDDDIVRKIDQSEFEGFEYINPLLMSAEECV
Sequence of Dual specificity tyrosine-phosphorylation-regulated kinase 1B (Homo sapiens) (Q9Y463 whole entry, looked up): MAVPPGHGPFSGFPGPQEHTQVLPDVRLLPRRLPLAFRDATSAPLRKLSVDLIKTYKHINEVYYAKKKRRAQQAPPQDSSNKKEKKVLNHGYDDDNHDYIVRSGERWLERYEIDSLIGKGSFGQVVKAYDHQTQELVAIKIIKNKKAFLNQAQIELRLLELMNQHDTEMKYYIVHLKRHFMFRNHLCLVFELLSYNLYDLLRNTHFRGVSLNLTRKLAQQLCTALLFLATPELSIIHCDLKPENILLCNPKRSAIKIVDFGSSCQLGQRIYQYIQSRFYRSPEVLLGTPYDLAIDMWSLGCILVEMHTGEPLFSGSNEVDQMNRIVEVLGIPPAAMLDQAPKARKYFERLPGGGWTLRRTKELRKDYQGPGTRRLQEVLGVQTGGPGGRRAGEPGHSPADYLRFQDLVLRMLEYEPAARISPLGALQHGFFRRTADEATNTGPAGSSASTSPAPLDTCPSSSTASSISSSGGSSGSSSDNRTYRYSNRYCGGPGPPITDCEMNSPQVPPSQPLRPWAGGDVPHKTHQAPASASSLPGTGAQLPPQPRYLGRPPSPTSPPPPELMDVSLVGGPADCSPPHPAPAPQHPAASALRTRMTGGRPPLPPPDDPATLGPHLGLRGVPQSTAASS
Sequence of Cyclin-dependent kinase 5/CDK5 activator 1 (Homo sapiens) (Q00535 whole entry): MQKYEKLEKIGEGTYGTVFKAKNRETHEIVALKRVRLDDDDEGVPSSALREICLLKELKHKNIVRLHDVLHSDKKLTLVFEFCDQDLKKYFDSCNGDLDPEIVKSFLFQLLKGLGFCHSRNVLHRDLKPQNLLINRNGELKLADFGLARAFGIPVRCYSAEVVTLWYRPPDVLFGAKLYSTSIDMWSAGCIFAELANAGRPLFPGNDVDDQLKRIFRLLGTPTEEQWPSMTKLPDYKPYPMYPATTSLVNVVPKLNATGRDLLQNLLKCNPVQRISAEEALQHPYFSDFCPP
Sequence of Cyclin-dependent kinase 5/CDK5 activator 1 (Homo sapiens) (Q15078 99-307 partner limits assumed): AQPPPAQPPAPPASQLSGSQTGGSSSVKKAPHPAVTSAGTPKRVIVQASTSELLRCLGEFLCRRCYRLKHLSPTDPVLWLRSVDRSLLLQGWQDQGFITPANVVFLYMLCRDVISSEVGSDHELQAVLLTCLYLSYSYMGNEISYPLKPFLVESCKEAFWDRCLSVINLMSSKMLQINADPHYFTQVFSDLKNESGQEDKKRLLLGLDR
Sequence of Cyclin-dependent kinase 5 (Homo sapiens) (Q00535 whole entry, looked up): as the sequence (Q00535 whole entry) above
Sequence of Ribosomal protein S6 kinase beta-2 (Homo sapiens) (Q9UBS0 whole entry): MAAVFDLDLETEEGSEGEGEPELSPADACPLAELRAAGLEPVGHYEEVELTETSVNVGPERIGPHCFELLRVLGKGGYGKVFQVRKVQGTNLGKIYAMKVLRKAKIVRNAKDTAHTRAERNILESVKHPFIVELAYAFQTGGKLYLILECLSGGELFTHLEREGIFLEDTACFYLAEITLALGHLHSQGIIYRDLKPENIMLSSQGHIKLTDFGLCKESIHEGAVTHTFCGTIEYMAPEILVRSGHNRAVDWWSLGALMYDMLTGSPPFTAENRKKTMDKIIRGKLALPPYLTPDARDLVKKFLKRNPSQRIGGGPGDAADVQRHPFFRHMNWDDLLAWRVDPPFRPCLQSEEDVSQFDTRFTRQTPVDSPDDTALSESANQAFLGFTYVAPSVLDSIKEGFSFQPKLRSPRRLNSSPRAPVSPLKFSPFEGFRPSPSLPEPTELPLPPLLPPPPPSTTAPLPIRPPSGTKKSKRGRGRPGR
Sequence of Aurora kinase C (Homo sapiens) (Q9UQB9 whole entry): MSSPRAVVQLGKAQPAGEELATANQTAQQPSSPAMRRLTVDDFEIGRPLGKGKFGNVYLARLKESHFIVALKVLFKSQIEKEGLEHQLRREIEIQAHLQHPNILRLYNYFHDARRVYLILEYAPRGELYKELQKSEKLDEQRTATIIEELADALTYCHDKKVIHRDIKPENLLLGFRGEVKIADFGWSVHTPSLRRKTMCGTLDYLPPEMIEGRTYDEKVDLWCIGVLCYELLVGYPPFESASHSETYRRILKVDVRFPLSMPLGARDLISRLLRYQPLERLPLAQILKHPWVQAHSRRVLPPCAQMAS

Compound | inhibition [1] | inhibition [2] | inhibition [3] | inhibition [4] | inhibition [5] | inhibition [6] | inhibition [7] | inhibition [8] | inhibition [9] | inhibition [10] | inhibition [11] | inhibition [12] | inhibition [13] | inhibition [14] | inhibition [15] | inhibition [16] | inhibition [17] | inhibition [18] | inhibition [19] | inhibition [20] | also measured
CC(C)n1nc(C#Cc2cccc(NC(=O)c3cccc(C(F)(F)F)c3)c2)c2c(N)ncnc21 | 11% | 8% | 17% | 95% | 1% | 2% | 100% | 3% | 3% | 0% | -3% | 33% | 1% | 0% | 1% | 93% | 66% | 0% | 2% | 0% | inhibition [21]: 43%; inhibition [22]: 52%; inhibition [23]: 5%; inhibition [24]: 2%; inhibition [25]: 5%; inhibition [26]: 97%; inhibition [27]: -1%; inhibition [28]: 99%; inhibition [29]: 29%; inhibition [30]: 17%; inhibition [31]: -3%; inhibition [32]: 70%; Ratio (Caco-2): 1.2
CC(C)n1nc(C#Cc2cccc3cc(-c4cccc(C(F)(F)F)c4)ncc23)c2c(N)ncnc21 | 11% | 3% | 8% | 57% | -2% | 3% | 71% | 4% | 8% | 1% | 2% | -2% | -2% | -1% | -5% | 96% | 33% | 1% | 2% | 2% | inhibition [21]: 13%; inhibition [22]: 34%; inhibition [23]: 6%; inhibition [24]: 3%; inhibition [25]: 3%; inhibition [26]: 59%; inhibition [27]: 1%; inhibition [28]: 71%; inhibition [29]: 9%; inhibition [30]: 17%; inhibition [31]: 10%; inhibition [32]: 15%; Ratio (Caco-2): 3.2
